The values that follow come from ChEMBL document CHEMBL4033704, “Discovery, synthesis, and structure-activity relations of 3,4-dihydro-1H-spiro(naphthalene-2,2'-piperidin)-1-ones as potassium-competitive acid blockers” (Bioorg Med Chem, 2017).

Data set [1] is described as follows: Inhibition of potassium-stimulated hydrogen potassium ATPase in pig gastric mucosal microsomal fraction assessed as reduction in liberated inorganic phosphate level after 30 mins in presence of KCl by malachite green staining based colorimetric method. More on the design: species or system Sus scrofa. In short, it runs like this:
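Gastric mucosal microsomal fraction prepared from pig stomach; assay run at pH 6.5. Inhibition expressed as percent of K⁺-stimulated H⁺,K⁺-ATPase activity in control. IC50 obtained by sigmoidal dose-response fitting.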

Data set [2] in a line: AUC (0 to 24 hrs) in Jcl:Sprague-Dawley rat plasma at 0.2 mg/kg, iv by LC/MS/MS analysis. Format: ADME, organism-based. Set-up: time < 24 hr, dose 0.2 mg/kg, route intravenous. In short, it runs like this:
(§1)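 Rats dosed intravenously at 0.2 mg/kg, given as free compound. Blood and stomach sampled 10 min, 1, 4 and 24 h after dosing. Compound levels measured by LC/MS/MS. AUC0-24h calculated from these four time points (plasma ng·h/mL, stomach ng·h/g).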

Data set [3] in a line: Inhibition of sodium and potassium-activated sodium potassium ATPase in porcine cerebral cortex assessed as reduction in liberated inorganic phosphate level after 30 mins in presence of sodium and potassium by malachite green staining based colorimetric method. Set-up: species or system Sus scrofa.
The subject of data set [4] is Rattus norvegicus. Put plainly: Inhibition of histamine-stimulated gastric acid secretion in Jcl:Sprague-Dawley rat at 1 mg/kg, iv pretreated for 3 mins followed by histamine.2HCl stimulation measured after 3 hrs by titration method relative to control. Format: functional. In short, it runs like this:
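Anesthetized rats given compound intravenously at 1, 3 or 10 mg/kg, then histamine. Gastric contents collected and centrifuged at 3000 rpm for 10 min; volume measured. Acid concentration determined by automatic titration to pH 7.0 with 0.1 mol/L NaOH. Total acid output over 3 h (μEq/3 h) compared against vehicle to give percent inhibition.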

A further data set concerns Stomach. As to the kind of experiment: AUC (0 to 24 hrs) in Jcl:Sprague-Dawley rat stomach at 0.2 mg/kg, iv by LC/MS/MS analysis. The data set is classed as ADME, organism-based. Set-up: dose 0.2 mg/kg, time < 24 hr, route intravenous. The conditions noted are these: in vivo. The procedure, abridged:
as §1

The test system of data set [5] is Rattus norvegicus. As to the kind of experiment: Inhibition of histamine-stimulated gastric acid secretion in Jcl:Sprague-Dawley rat at 10 mg/kg, iv pretreated for 3 mins followed by histamine.2HCl stimulation measured after 3 hrs by titration method relative to control. Format: functional.
The species entered for the next data set is Sus scrofa. As to the kind of experiment: Selectivity ratio of IC50 for sodium and potassium-activated sodium potassium ATPase in porcine cerebral cortex to IC50 for potassium-stimulated hydrogen potassium ATPase in pig gastric mucosal microsomal fraction.
For data set [6], the system named is Rattus norvegicus. As to the kind of experiment: Inhibition of histamine-induced acid secretion in rat assessed as increase in pH of gastric perfusate at 3 mg/kg, iv measured after 5 hrs. The data set is classed as functional. In short, it runs like this: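 Anesthetized rats given intravenous infusion of histamine 2HCl via cervical vein at 8 mg/kg/h; gastric perfusate pH monitored. Once pH stabilized, test compound or vehicle given intravenously. Perfusate pH then recorded for 5 h after dosing.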

The nature of data set [7]: Lipophilicity, log D of the compound. The data set is classed as physicochemical. The following applies: octanol/water.

By IC50 is commonly meant the concentration needed to halve the response being measured. In the case of `COc1ccc2c(c1)CC[C@@]1(CCCCN1CCc1cccc(F)c1)C2=O`, in [1], the 50% inhibitory concentration (IC50) turned out to be 370 nM.

With `COc1ccc2c(c1)CCC1(CCCCN1CCc1c(C)cc(C)cc1C)C2=O` (configuration not stated), the IC50 in data set [1] turned out to be 140 nM.

Regarding `COc1ccc2c(c1)CC[C@@]1(CCCCN1CCc1ccccc1F)C2=O`, the concentration for half-maximal inhibition (IC50) in [1] was found to be 160 nM.

On to `COc1ccc2c(c1)CCC1(CCCCN1Cc1ccccc1)C2=O` (configuration not stated), for which, in data set [1], the 50% inhibitory concentration (IC50) is more than 10000 nM.

Take `Cc1ccccc1CCN1CCCCC12CCc1cc(-c3ccccc3)ccc1C2=O` (racemic): the half-maximal inhibitory concentration (IC50) in data set [1] was more than 10000 nM.

`COc1ccc2c(c1)CCC1(CCCCN1CCc1ccccc1Cl)C2=O` (configuration not stated): in [1], the half-inhibitory concentration (IC50) is 170 nM.

As for `O=C1c2ccccc2CCC12CCCCN2CCc1ccccc1` (configuration not stated), in data set [1], the IC50 is 1000 nM.

For the molecule `COc1ccc2c(c1)CC[C@]1(CCCCN1CCc1ccccc1C)C2=O`, the half-inhibitory concentration (IC50) in data set [1] was more than 10000 nM.

For `COc1ccc2c(c1)CCC1(CCCCN1CCc1ccc(F)cc1C)C2=O` (configuration not stated), the IC50 in data set [1] worked out at 57 nM.

Regarding `COc1cccc2c1C(=O)C1(CCCCN1CCc1ccccc1C)CC2` (configuration not stated), in [1], the IC50 stood at 290 nM.

With `Cc1ccccc1CCN1CCCCC12CCc1ccccc1C2=O` (racemic), the IC50 in data set [1] worked out at 290 nM.

The term AUC(0-t) denotes exposure summed from dosing to a finite time, without extrapolation to infinity. Low values mean low exposure, high ones high exposure. As usually defined, the inhibition in vivo is the drop in the measured response relative to a control, in per cent. In [2], `COc1ccc2c(c1)CC[C@@]1(CCCCN1CCc1ccccc1C)C2=O.Cl` gave an AUC(0-t) at 24 h of 74 ng·h/mL. Further, the IC50 was 46 nM in data set [1] and more than 10000 nM in [3]. Besides, the inhibition in vivo at 1 mg/kg with Rattus norvegicus [4] turned out to be 87%. In the data set with Stomach, this molecule yielded an AUC of 3035 ng·h/g.

On to `COc1ccc2c(c1)CCC1(CCCCN1CCCCc1ccccc1)C2=O` (configuration not stated), for which, in data set [1], the IC50 is more than 10000 nM.

For `COc1ccc2c(c1)CC[C@@]1(CCCCN1CCc1ccc(F)cc1)C2=O`, the IC50 in data set [1] was 64 nM.

Take `COc1ccc2c(c1)C(=O)C1(CCCCN1CCc1ccccc1C)CC2` (racemic): the IC50 in data set [1] was found to be 270 nM.

Regarding `Cc1ccccc1CCN1CCCCC12CCc1cc(C#N)ccc1C2=O` (racemic), the 50% inhibitory concentration (IC50) in data set [1] is more than 10000 nM.

Consider `COc1ccc2c(c1)CCC1(CCCCN1CCCc1ccccc1)C2=O` (configuration not stated), for which the IC50 in [1] worked out at 890 nM.

Turning to `COc1cccc(CCN2CCCC[C@@]23CCc2cc(OC)ccc2C3=O)c1`, the IC50 in data set [1] turned out to be 1100 nM.

As for `COc1ccc2c(c1)CCC1(CCCCN1c1ccccc1)C2=O` (configuration not stated), the IC50 in [1] was more than 10000 nM.

On to `COc1ccc2c(c1)CCC1(CCCCN1CC(C)c1ccccc1)C2=O` (configuration not stated), for which, in data set [1], the IC50 came to 300 nM.

Take `COc1ccc2c(c1)CCC1(CCCCN1CCc1ccccc1C)C2=O` (configuration not stated): in data set [1], the half-maximal inhibitory concentration (IC50) amounted to 82 nM.

For the molecule `COc1ccc2c(c1)CCC1(CCCCN1C(=O)Cc1ccccc1)C2=O` (configuration not stated), in data set [1], the IC50 is more than 10000 nM.

`COc1ccc(CCN2CCCC[C@@]23CCc2cc(OC)ccc2C3=O)cc1`: in data set [1], the half-inhibitory concentration (IC50) is 1800 nM.

`O=C1c2cccc3[nH]cc(c23)CC12CCCCN2CCc1ccccc1` (configuration not stated): the AUC(0-t) at 24 h in data set [2] turned out to be 71 ng·h/mL. The inhibition in vivo at 10 mg/kg in the data set on Rattus norvegicus [5] is 71%. Further, the concentration for half-maximal inhibition (IC50) in data set [1] is 1600 nM; in [3] it was more than 10000 nM. The AUC in the data set on Stomach amounted to 1171 ng·h/g. In addition, the Ratio IC50 in the data set listed under Sus scrofa was more than 100.

For `COc1cccc2c1CCC1(CCCCN1CCc1ccccc1C)C2=O` (configuration not stated), in data set [1], the IC50 stood at 300 nM.

For `COc1ccc2c(c1)CCC1(CCCCN1CCc1ccccc1)C2=O` (configuration not stated), in [1], the IC50 amounted to 290 nM.

Consider `COc1ccc2c(c1)CCC1(CCCCN1CC(=O)c1ccccc1)C2=O` (configuration not stated), for which the IC50 in data set [1] is more than 10000 nM.

As to `COc1ccc2c(c1)CC[C@]1(CCCCN1CCc1ccc(F)cc1)C2=O`, the IC50 in data set [1] is more than 10000 nM.

For the molecule `CC(=O)Nc1ccc2c(c1)CC[C@]1(CCCCN1CCc1ccccc1C)C2=O`, the IC50 in [1] is more than 10000 nM.

Consider `COc1ccc2c(c1)CC[C@@]1(CCCCN1CCc1ccccc1OC)C2=O`, for which the IC50 in [1] was determined as 83 nM.

One may read the logD as the decadic logarithm of the distribution of all forms, ionised or not, between an organic phase and buffer at a given pH. Read a low logD as lower lipophilicity. `CC(=O)Nc1ccc2c(c1)CC[C@@]1(CCCCN1CCc1ccccc1C)C2=O`: the pH with Rattus norvegicus [6] is 6. The molecule further gave an AUC(0-t) at 24 h in data set [2] of 68 ng·h/mL. In [7], this molecule displayed a logD of 3.56. Also, in data set [1], the IC50 stood at 31 nM. Further, the inhibition in vivo at 1 mg/kg with Rattus norvegicus [4] was found to be 95%. For the same molecule, in the data set with Stomach, the AUC stood at 15131 ng·h/g.

For the molecule `CC(=O)Nc1ccc2c(c1)CCC1(CCCCN1CCc1ccccc1C)C2=O` (racemic), the half-maximal inhibitory concentration (IC50) in data set [1] is 45 nM.

`COc1ccc2c(c1)CCC1(CCCCN1CCc1ccc(F)cc1)C2=O` (configuration not stated): the half-maximal inhibitory concentration (IC50) in data set [1] was found to be 87 nM.
